For data set [1], the system named is HeLa. The data set can be described thus: Cytotoxicity against human HeLa cells after 72 hrs by MTT assay. It counts as functional, cell-based. Summed up: (§1)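 MTT assay in HeLa, HL60 and U937 cancer lines. IC50 in µM is the mean ± SD of three independent experiments. 5-Fluorouracil and paclitaxel served as positive controls.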
A general note: Tetrazolium dyes change colour on reduction, which living cells bring about.

The test system of data set [2] is HL-60. The data set can be described thus: Cytotoxicity against human HL60 cells after 72 hrs by MTT assay. In kind it is functional, cell-based. As to conditions: HL-60, 72 h. Summed up: as §1
The subject of data set [3] is U-937. The data set can be described thus: Cytotoxicity against human U937 cells after 72 hrs by MTT assay. It counts as functional, cell-based. As to conditions: U-937, 72 h. In short, it runs like this: as §1
The nature of data set [4]: Cytotoxicity against human PBMC cells assessed as cell viability at 5 uM after 12 hrs by MTT assay. As to conditions: read-out: Activity. It counts as cell-based. Summed up:
(§2)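 PBMC from three healthy adult volunteers, seeded at 5 × 10^5 cells/well in 96-well plates; cultured with various doses of test agent for 12, 24, 48 and 72 h; viability read out; n=3, mean ± SD; significance p < 0.05.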

The nature of data set [5]: Cytotoxicity against human PBMC cells assessed as cell viability at 5 uM after 24 hrs by MTT assay. In kind it is cell-based. Particulars: read-out: Activity. In short, it runs like this:
as §2

Data set [6] is described as follows: Cytotoxicity against human PBMC cells assessed as cell viability at 5 uM after 48 hrs by MTT assay. In kind it is cell-based. As to conditions: read-out: Activity. Summed up: as §2
The nature of data set [7]: Cytotoxicity against human PBMC cells assessed as cell viability at 5 uM after 72 hrs by MTT assay. In kind it is cell-based. As to conditions: read-out: Activity. Summed up:
as §2

Data set [8] concerns HL-60. The data set can be described thus: Induction of autophagy in human HL60 cells assessed as formation of autophagic vacuoles at 0.5 umol/L by MDC staining-based flow cytometry. Particulars: TDE = time-dependent effect. In kind it is functional, cell-based. Summed up:
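Autophagic vacuoles were labelled with monodansylcadaverine and viewed by fluorescence microscopy. MDC fluorescence intensity was quantified by flow cytometry after 0.5 µmol L-1 treatment.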

Data set [9] deals with HL-60. The data set can be described thus: Cell cycle arrest in human HL60 cells assessed as accumulation at sub-G1 phase after 24 hrs by PI-based flow cytometry analysis ( Rvb = 1.73 +/-0.08 %). In kind it is functional. Summed up:
(§3)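 HL60 cells exposed to 0.5 µM for 24, 48 and 72 h alongside untreated controls. Apoptosis was quantified by flow cytometry as the subG1 fraction.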
In general terms: In flow cytometry, cells or beads pass a laser one at a time.

Data set [10] has as its system HL-60. Put plainly: Cell cycle arrest in human HL60 cells assessed as accumulation at sub-G1 phase after 48 hrs by PI-based flow cytometry analysis ( Rvb = 1.73 +/-0.08 %). In kind it is functional. Summed up: as §3
Data set [11] concerns HL-60. Put plainly: Cell cycle arrest in human HL60 cells assessed as accumulation at sub-G1 phase after 72 hrs by PI-based flow cytometry analysis ( Rvb = 1.73 +/-0.08 %). It counts as functional. In short, it runs like this:
as §3

In data set [12] the test system is HL-60. Put plainly: Induction of autophagy in human HL60 cells at 0.5 umol/L after 48 hrs by MDC staining based flow cytometry (reference value: 2.27 +/- 0.43 %). It counts as functional. Summed up: (§4)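 HL60 cells were treated with 0.5 µmol L-1 for 0, 24, 48 or 72 h, stained with MDC, and fluorescence intensity was analysed by flow cytometry.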
Data set [13] concerns HL-60. Put plainly: Induction of autophagy in human HL60 cells at 0.5 umol/L after 72 hrs by MDC staining based flow cytometry (reference value: 2.27 +/- 0.43 %). It counts as functional. Summed up:
as §4

Data set [14] relates to HL-60. Put plainly: Induction of autophagy in human HL60 cells assessed as increase in beclin 1 level at 0.5 umol/L by Western blot analysis. In kind it is functional, cell-based. Particulars: TDE = time-dependent effect. In short, it runs like this: (§5)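 HL60 cells were treated with 0.5 µmol L-1 over a time course and analysed by Western blot for Beclin-1 and LC3-I to LC3-II conversion, with β-actin as loading control.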

Data set [15] deals with HL-60. Put plainly: Induction of apoptosis in human HL60 cells assessed as chromatin condensation by acridine orange staining-based fluorescence microscopy. It counts as functional, cell-based. In short, it runs like this:
(§6)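 HL60 cells were stained with acridine orange and examined under a fluorescence microscope for chromatin condensation and nuclear fragmentation, with control-medium cells as reference.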

The subject of data set [16] is HL-60. The data set can be described thus: Induction of apoptosis in human HL60 cells assessed as nuclear fragmentation by acridine orange staining-based fluorescence microscopy. In kind it is functional, cell-based. Summed up: as §6
Data set [17] relates to HL-60. Put plainly: Induction of apoptosis in human HL60 cells assessed as decrease in number of MDC-positive cells at 0.5 uM after 24 hrs by MDC staining-based fluorescence analysis in presence of 3-MA. In kind it is functional, cell-based. Summed up:
(§7)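 HL60 cells were treated 24 h with 0.5 µM, with or without 1 mM 3-MA added beforehand. MDC-positive (autophagic) ratio and apoptotic ratio were measured by flow cytometry. Mean ± SD, n = 3.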

In data set [18] the test system is HL-60. The data set can be described thus: Induction of apoptosis in human HL60 cells assessed as decrease in apoptotic ratio at 0.5 uM after 24 hrs by MDC staining-based fluorescence analysis in presence of 3-MA. In kind it is functional, cell-based. Summed up: as §7
Data set [19] deals with HL-60. Put plainly: Cell cycle arrest in human HL60 cells assessed as accumulation at sub-G1 phase by PI-based flow cytometry analysis. It counts as functional. Particulars: TDE = time-dependent effect. Summed up: as §3
Data set [20] concerns HL-60. Put plainly: Induction of autophagy in human HL60 cells assessed as increase in LC3-II level at 0.5 umol/L by Western blot analysis. Particulars: TDE = time-dependent effect. In kind it is functional, cell-based. Summed up:
as §5
On the technique in general: In western blotting, separated proteins are transferred to a membrane and probed.

Data set [21] deals with PBMC. The data set can be described thus: Cytotoxicity against human PBMC cells assessed as cell viability at 160 uM after 24 to 72 hrs by MTT assay. In kind it is cell-based. Summed up:
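PBMC were taken from three healthy adult volunteers and seeded at 5 × 10^5 cells/well. They were cultured 12, 24, 48 and 72 h across a range of concentrations up to 160 µM, with 5-FU for comparison. Viability is mean ± SD, n=3, compared by p < 0.05.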

Data set [22] concerns HL-60. The data set can be described thus: Induction of apoptosis in human HL60 cells assessed as retraction of cellular process at 0.5 uM after 24 hrs by phase contrast microscopy. In kind it is functional, cell-based. Summed up: (§8)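 HL60 cells were cultured with 0.5 µM for 24, 48 and 72 h. Morphology was compared with untreated control cells by microscopy.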
Data set [23] deals with HL-60. The data set can be described thus: Induction of apoptosis in human HL60 cells assessed as round in cell shape at 0.5 uM after 24 hrs by phase contrast microscopy. It counts as functional, cell-based. In short, it runs like this:
as §8

For data set [24], the system named is HL-60. The data set can be described thus: Induction of apoptosis in human HL60 cells assessed as round cell with shrunken nuclei at 0.5 uM after 48 hrs by phase contrast microscopy. In kind it is functional, cell-based. In short, it runs like this:
as §8

Data set [25] has as its system HL-60. The data set can be described thus: Induction of apoptosis in human HL60 cells assessed as membrane blebbing at 0.5 uM after 48 hrs by phase contrast microscopy. It counts as functional, cell-based. Summed up:
as §8

In data set [26] the test system is HL-60. The data set can be described thus: Induction of apoptosis in human HL60 cells assessed as fragmentation of nuclei into apoptotic bodies at 0.5 uM after 48 hrs by phase contrast microscopy. It counts as functional, cell-based. In short, it runs like this:
as §8

For data set [27], the system named is HL-60. The data set can be described thus: Induction of apoptosis in human HL60 cells assessed as non-adherent dead cell at 0.5 uM after 48 hrs by phase contrast microscopy. It counts as functional, cell-based. In short, it runs like this:
as §8

For data set [28], the system named is HL-60. Put plainly: Induction of autophagy in human HL60 cells at 0.5 umol/L after 24 hrs by MDC staining based flow cytometry (reference value: 2.27 +/- 0.43 %). In kind it is functional. In short, it runs like this: as §4

Calls of active or inactive are those of the source. The rule behind the calls is not given here.

A word on the IC50: it is the concentration at which inhibition is half-maximal. A low value points to inhibition by little substance. `c1ccc(-c2nc3cc(Oc4ccc5[nH]c(-c6ccccc6)nc5c4)ccc3[nH]2)cc1`: the figures for the half-maximal inhibitory concentration (IC50) in [1], in data set [2] and in [3] were 18.4 µM, 16.5 µM and 17.1 µM, respectively.

For `Fc1ccc(-c2nc3cc(Oc4ccc5[nH]c(-c6ccc(F)cc6)nc5c4)ccc3[nH]2)cc1`, the IC50 worked out at 22.8 µM in data set [1], 23.2 µM in data set [2] and 22.6 µM in data set [3].

On to `COc1cc(-c2nc3cc(Oc4ccc5[nH]c(-c6ccc(O)c(OC)c6)nc5c4)ccc3[nH]2)ccc1O`, for which the IC50 worked out at 10.6 µM in data set [1], 8.17 µM in data set [2] and 5.6 µM in data set [3].

For the compound `Clc1ccc(-c2nc3cc(Oc4ccc5[nH]c(-c6ccc(Cl)cc6Cl)nc5c4)ccc3[nH]2)c(Cl)c1`, the IC50 in data set [1] was 17.2 µM; in data set [2], 15.8 µM; in data set [3], 20.5 µM.

With `O=c1[nH]cc(F)c(=O)[nH]1` [FLUOROURACIL], the IC50 in data set [1] is 0.28 µM; in data set [2], 0.06 µM; in [3], 1.07 µM. Moreover, the viability at 12 h, 5 µM in data set [4] was found to be 98%. Moreover, the viability at 24 h, 5 µM in [5] turned out to be 94%. The viability at 48 h, 5 µM in [6] is 87%. Besides, in data set [7], the viability at 72 h, 5 µM turned out to be 76%.

Turning to `COc1cc(-c2nc3cc(Oc4ccc5[nH]c(-c6cc(OC)c(OC)c(OC)c6)nc5c4)ccc3[nH]2)cc(OC)c1OC`, the results for the IC50 in data set [1], in data set [2] and in data set [3] were 9.37 µM, 7.56 µM and 6.92 µM, respectively.

For `CN1CCN(c2ccc3[nH]c(-c4ccc5[nH]c(-c6ccc(O)cc6)nc5c4)nc3c2)CC1` [HOECHST 33258], the half-inhibitory concentration (IC50) was 51.3 µM in data set [1], 32.4 µM in data set [2] and 15.4 µM in data set [3].

As to `Brc1ccc(-c2nc3cc(Oc4ccc5[nH]c(-c6ccc(Br)cc6)nc5c4)ccc3[nH]2)cc1`, the IC50 was found to be 20.4 µM in [1], 17.2 µM in data set [2] and 21.7 µM in [3].

As to `COc1cc(OC)cc(-c2nc3cc(Oc4ccc5[nH]c(-c6cc(OC)cc(OC)c6)nc5c4)ccc3[nH]2)c1`, the concentration for half-maximal inhibition (IC50) in [1] came out at 8.59 µM; in [2], 6.35 µM; in data set [3] it was 7.09 µM.

For `CC(=O)O[C@H]1C(=O)[C@@]2(C)[C@H]([C@H](OC(=O)c3ccccc3)[C@]3(O)C[C@H](OC(=O)[C@H](O)[C@@H](NC(=O)c4ccccc4)c4ccccc4)C(C)=C1C3(C)C)[C@]1(OC(C)=O)CO[C@@H]1C[C@@H]2O` [PACLITAXEL], the IC50 amounted to 0.00282 µM in [2] and 0.00337 µM in [3].

With `COc1ccc(-c2nc3cc(Oc4ccc5[nH]c(-c6ccc(OC)cc6)nc5c4)ccc3[nH]2)cc1`, the Activity result was “tde” in [8]; 13.8% in data set [9]; 63.02% in data set [10]; 89.61% in data set [11]; 47.27% in [12]; 89.65% in data set [13]. The Activity result in data set [14] is “tde”; in data set [19] it was “tde”; in data set [20], “tde”; in [21] it was “Non-toxic”; in data set [28], 9.79%. Also, the result in [15], in data set [16], in data set [17], in [18], in data set [22] and in [23] was Active. In addition, the result in data set [24], in data set [25], in data set [26] and in data set [27] was Active. The figures for the concentration for half-maximal inhibition (IC50) in data set [1], in data set [2] and in [3] were 4.96 µM, 0.56 µM and 0.58 µM, respectively. Besides, the viability at 12 h, 5 µM in data set [4] was 98%. Further, the viability at 24 h, 5 µM in data set [5] was 96%. Besides, the viability at 48 h, 5 µM in data set [6] stood at 88%. In addition, the viability at 72 h, 5 µM in [7] worked out at 79%.

The values are drawn from ChEMBL document CHEMBL2146370, “Newly synthesized bis-benzimidazole derivatives exerting anti-tumor activity through induction of apoptosis and autophagy” (Bioorg Med Chem Lett, 2012).
